High-throughput results deposited in PubChem BioAssay by Johns Hopkins Ion Channel Center.
TRPC4 PAM: allosteric potentiators of mouse TRPC4 channel. Q9QUQ5. HEK293 TRPC4beta/mu-opioid, DAMGO EC20, Fluo-4 Ca2+ flux; active compounds read high. B-score at 10 µM. actives 0.42% (n = 310,000). AID 2227;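 active = B-score of calcium response area above 5 SD of library B-scores, with initial fluorescence ratio within 5 SD of library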
Target sequence (Q9QUQ5 whole entry, looked up): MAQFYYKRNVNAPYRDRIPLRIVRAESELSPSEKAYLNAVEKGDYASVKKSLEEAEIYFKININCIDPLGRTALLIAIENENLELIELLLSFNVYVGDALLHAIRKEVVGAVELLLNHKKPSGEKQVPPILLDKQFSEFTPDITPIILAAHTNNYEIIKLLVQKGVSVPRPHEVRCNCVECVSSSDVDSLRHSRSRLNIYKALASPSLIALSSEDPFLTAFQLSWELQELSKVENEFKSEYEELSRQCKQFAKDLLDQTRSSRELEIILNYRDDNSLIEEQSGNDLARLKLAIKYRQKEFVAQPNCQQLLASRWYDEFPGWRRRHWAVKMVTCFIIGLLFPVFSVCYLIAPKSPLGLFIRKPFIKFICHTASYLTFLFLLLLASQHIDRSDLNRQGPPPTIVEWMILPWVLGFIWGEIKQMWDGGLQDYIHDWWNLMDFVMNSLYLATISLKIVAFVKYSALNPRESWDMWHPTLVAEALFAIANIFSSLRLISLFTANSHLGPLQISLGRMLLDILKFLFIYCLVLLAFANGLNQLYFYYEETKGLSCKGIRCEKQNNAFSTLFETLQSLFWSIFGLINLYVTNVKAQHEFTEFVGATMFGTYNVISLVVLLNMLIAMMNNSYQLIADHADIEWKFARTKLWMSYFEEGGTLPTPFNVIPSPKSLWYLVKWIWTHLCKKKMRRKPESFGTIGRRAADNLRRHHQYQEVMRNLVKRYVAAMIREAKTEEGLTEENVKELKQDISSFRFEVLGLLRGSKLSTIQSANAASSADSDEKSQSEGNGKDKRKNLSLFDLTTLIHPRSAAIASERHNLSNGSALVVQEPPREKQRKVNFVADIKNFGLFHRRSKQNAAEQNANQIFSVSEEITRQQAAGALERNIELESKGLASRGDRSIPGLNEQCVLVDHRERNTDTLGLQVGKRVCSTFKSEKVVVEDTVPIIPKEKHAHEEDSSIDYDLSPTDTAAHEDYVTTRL
TRPC6 act: activates the mouse TRPC6 cation channel; HEK293-TRPC6 membrane potential dye fluorescence; active compounds read high; B-score at 10 µM; actives 0.13% (n = 310,000); AID 2550;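 active = B-score of the integrated fluorescence ratio above library mean plus 3 SD, and starting fluorescence ratio within library mean plus 5 SD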;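 also: higher score means more depolarization so channel activation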
TRPC6 inh: mouse TRPC6 channel inhibition. B-score at 10 µM. Q61143. HEK293-TRPC6, membrane potential dye, ACh-evoked depolarization; active compounds read low. actives 1.1% (n = 310,000);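 active = B-score under library mean minus 3 SD, initial fluorescence not abnormally high, positive integrated signal ratio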;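 also: B-score derived from integrated fluorescence ratio over the kinetic read; more negative B-score means stronger inhibition of depolarization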
TRPC4 act: opens the mouse TRPC4 cation channel | AID 2237 | actives 0.49% (n = 310,000) | B-score at 10 µM | HEK293 TRPC4beta/mu-opioid, Fluo4 calcium fluorescence; active compounds read high | Q9QUQ5;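 active = B-score above 5 SD of library B-scores, and initial fluorescence ratio not above library mean plus 5 SD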;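 also: positive B-score marks a calcium rise read as TRPC4 activation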
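Material: TRPC4beta and mu-opioid receptor HEK293 stable cells | Incubation: 45 min room-temperature Fluo4 loading, 110 s read | Detection: Kinetic Fluo4 calcium fluorescence | Measure: Integrated baseline-normalised fluorescence ratio, converted to per-well B score | Benchmarks: Low control buffer alone, high control maximal DAMGO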
TRPC4 block: blocks the mouse TRPC4 cation channel; HEK293 TRPC4beta/mu-opioid, DAMGO-evoked Fluo4 calcium flux; active compounds read low; Q9QUQ5; B-score at 10 µM; actives 0.39% (n = 300,000);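 active = B-score over 3 SD under the library average, no early fluorescence shift, positive overall ratio signal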
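Assay system: TRPC4beta/mu-opioid receptor HEK293 cell line; compound dosing: single concentration per test compound; detection: Fluo4 Ca2+ flux fluorescence; evaluation: per-well B score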
TRPC4 spec 2: second check of whether TRPC6 inhibitors also affect mouse TRPC4; inhibition, % at 10 µM; actives 42% (n = 920); HEK293 TRPC4/MOR, membrane potential dye fluorescence; channel activated by saturating DAMGO dose; shares compounds with TRPC6 inh;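 active = compounds whose fluorescence signal differed from control wells by over 3 SD, either direction, in both duplicate plates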
TRPC4 spec: mouse TRPC4 off-target activity of TRPC6 inhibitors. shares compounds with TRPC6 inh. activity change, negative = inhibition, % at 10 µM. HEK293 TRPC4/mu-opioid, membrane potential fluorescence. actives 61% (n = 920). AID 2777;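 active = rise or fall in signal beyond 3 SD of buffer-only wells in both replicate plates, either sign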;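 also: integrated kinetic ratio of fluorescence range over baseline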
HEK293 MPD ctr 2-1: parental HEK293 nonspecific activity of TRPC6 inhibitors, second screen; parental HEK293 membrane potential dye fluorescence; maximal acetylcholine challenge after compound addition; shares compounds with TRPC6 inh; actives 31% (n = 920); signal change vs control, % at 10 µM;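 active = membrane potential signal moving either way by over 3 SD of the maximum-effect control, in both duplicate plates, meaning non-specific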
HEK293 MPD ctr-1: counter-screen for TRPC6 inhibitors: effect in parental HEK293 cells; shares compounds with TRPC6 inh; actives 60% (n = 920); membrane potential signal change, % at 10 µM; parental HEK293 membrane potential dye fluorescence;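 active = membrane potential signal shifting up or down by more than 3 SD of buffer-only wells, on both duplicate plates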
HEK293 MPD ctr-2: checks TRPC6 modulator effects in parental HEK293 cells; shares compounds with TRPC6 inh; membrane potential signal change, % at 10 µM; membrane potential dye fluorescence; actives 51% (n = 2,400);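 active = membrane potential signal moves up or down beyond 5 SD from buffer-only wells, on both duplicate plates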
HEK293 MPD ctr 2-2: second counter-screen for TRPC6 modulators: effect in parental HEK293 cells. actives 14% (n = 2,400). inhibition, % at 10 µM. membrane potential dye fluorescence; after compound, maximal acetylcholine stimulation. shares compounds with TRPC6 inh;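 active = membrane potential signal drops by more than 5 SD from the mean control signal, in both duplicate plates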
TRPC4/MOR mod: mouse TRPC4 off-target activity of TRPC6 modulators | shares compounds with TRPC6 inh | HEK293 TRPC4/mu-opioid, membrane potential fluorescence | percent change from control (negative = decrease, positive = increase), % at 10 µM | actives 69% (n = 2,400) | AID 488927;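 active = membrane potential signal moved up or down beyond 5 SD of buffer control wells, in both duplicate plates, actives on both sides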
TRPC4/MOR inh 2: second selectivity test of TRPC6 modulators against mouse TRPC4; inhibition, % at 10 µM; HEK293 TRPC4/mu-opioid, membrane potential dye fluorescence; stimulated with maximal-effect DAMGO; shares compounds with TRPC6 inh; actives 55% (n = 2,400);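 active = drop in membrane potential signal beyond 5 SD of the control wells in both duplicate plates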;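 also: TRPC4 counter screen for TRPC6 hits run under conditions tuned for TRPC6 not TRPC4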
TRPC6 block conf: confirmation of mouse TRPC6 inhibitors; shares compounds with TRPC6 inh; inhibition, % at 10 µM; actives 43% (n = 3,300); HEK293-TRPC6, membrane potential dye, ACh-evoked depolarization;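 active = fluorescence ratio falls more than 5 SD below the full-stimulation control mean, in both duplicate runs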;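 also: integrated fluorescence ratio of peak minus minimum over baseline after agonist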
TRPC6 act confirm: confirmation of mouse TRPC6 activators; shares compounds with TRPC6 inh; actives 11% (n = 2,800); activation, % at 10 µM; HEK293-TRPC6 membrane potential dye fluorescence, FDSS;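 active = ratio signal rise beyond 5 SD above unstimulated control wells' mean, seen in both duplicate runs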
Of the large screens only hits and unclear results are named; the others gave an inactive call (follow-up assays come after a bar, where shown). Compounds with a hit are over-represented: about 2.3% of the library has one in this group of screens.

O=C(NC(=S)Nc1ncc(Br)cc1Br)c1ccccc1	none
COc1ccc(S(=O)(=O)CCC(=O)NC2CCCCC2)cc1	TRPC6 inh -8.1 | TRPC4 spec 2 inactive | TRPC4 spec inactive | HEK293 MPD ctr 2-1 inactive | HEK293 MPD ctr-1 inactive | TRPC6 block conf inactive | TRPC6 act confirm inactive
Nc1nonc1-n1nnc(C(=O)N/N=C/c2cc(Cl)ccc2O)c1CN1CCCCCC1	none
CCCCCCOc1ccc(/C(C)=N/NC2=NCCN2)cc1[N+](=O)[O-]	none
O=[N+]([O-])c1ccc(-c2ccc(/C=N/n3cnnc3)o2)c(Br)c1	none
O=C(c1ccco1)N1CCN(C(=O)C2CC(=O)N(c3ccc(Cl)cc3)C2)CC1 (stereo not given)	none
CSc1nc(SCCN(C)C)c2c3c(sc2n1)COC(C)(C)C3	none
c1ccc(-n2ncc3c(N4CCC5(CC4)OCCO5)ncnc32)cc1	TRPC6 inh -7.7 | TRPC4 spec 2 inactive | TRPC4 spec inactive | HEK293 MPD ctr 2-1 220% | HEK293 MPD ctr-1 inactive | TRPC6 block conf inactive | TRPC6 act confirm inactive
CC(C)(C)c1cc(CCC(=O)NNC(=O)c2ccco2)cc(C(C)(C)C)c1O	none
Cc1ccc(C)c(C(=O)c2c(C)nc3sccn23)c1	TRPC6 inh -6.1 | HEK293 MPD ctr-2 inactive | HEK293 MPD ctr 2-2 inactive | TRPC4/MOR mod 10% | TRPC4/MOR inh 2 inactive | TRPC6 block conf inactive | TRPC6 act confirm inactive
OC(CNCC1CCCO1)Cn1c2ccccc2c2ccccc21 (stereo not given)	TRPC6 inh -6.5 | HEK293 MPD ctr-2 312% | HEK293 MPD ctr 2-2 73% | TRPC4/MOR mod 36% | TRPC4/MOR inh 2 65% | TRPC6 block conf 84%
O=C(CC1C(=O)NCCN1Cc1c(F)cccc1Cl)NCCc1ccccn1 (stereo not given)	none
COc1ccc(C)cc1S(=O)(=O)N(C)CC(=O)NCc1ccncc1	none
N=c1n(CCN2CCCC2)c2ccccc2n1CC(O)c1ccc(Cl)c(Cl)c1 (stereo not given)	TRPC6 inh -5.8 | HEK293 MPD ctr-2 inactive | HEK293 MPD ctr 2-2 inactive | TRPC4/MOR mod inactive | TRPC4/MOR inh 2 47% | TRPC6 block conf 52% | TRPC6 act confirm inactive
O=C(Nc1nnc(C2=COCCO2)o1)c1ccc([N+](=O)[O-])cc1	none
Cc1ccc(N2C(=O)CCSC23C(=O)Nc2ccccc23)cc1 (stereo not given)	TRPC6 inh -6.7 | TRPC4 spec 2 inactive | TRPC4 spec inactive | HEK293 MPD ctr 2-1 inactive | HEK293 MPD ctr-1 inactive | TRPC6 block conf inactive | TRPC6 act confirm inactive
COCCCn1c(=O)c2ccccc2n(CC(=O)NC2CCCCC2)c1=O	none
CCN(CC)/C(=N\S(=O)(=O)c1ccc(F)cc1)c1ccccc1	none
COCCNCC(=O)N1c2ccccc2Sc2ccccc21	none
Cc1cc(N2CCCC2)nc2ccc(NC(=S)NCCCOC(C)C)cc12	TRPC6 inh -7.1 | HEK293 MPD ctr-2 -126% | HEK293 MPD ctr 2-2 inactive | TRPC4/MOR mod -22% | TRPC4/MOR inh 2 46% | TRPC6 block conf 42% | TRPC6 act confirm inactive
COc1ccccc1N1CCN(C(c2cccs2)C(C)NC(=O)c2cccnc2)CC1 (stereo not given)	none
CCOc1cc(/C=C2/C(=O)ON=C2C)cc(Br)c1O	none
CCOC(=O)N1CCN(S(=O)(=O)c2ccc(OCC)c(C)c2)CC1	TRPC6 act 12, TRPC6 inh -9.9 | HEK293 MPD ctr-2 inactive | HEK293 MPD ctr 2-2 inactive | TRPC4/MOR mod 18% | TRPC4/MOR inh 2 inactive | TRPC6 block conf 74% | TRPC6 act confirm 128%
COc1ccc(C2c3ccc4ccccc4c3Oc3ncn(CCN(C)C)c(=N)c32)cc1 (stereo not given)	TRPC6 inh -5.4 | HEK293 MPD ctr-2 115% | HEK293 MPD ctr 2-2 inactive | TRPC4/MOR mod 10% | TRPC4/MOR inh 2 69% | TRPC6 block conf inactive
CCOc1cccc2sc(N(CCCN(C)C)C(=O)c3ccc(S(=O)(=O)N(C)CC4CCCO4)cc3)nc12 (stereo not given)	TRPC6 inh -7.4 | TRPC4 spec 2 48% | TRPC4 spec -14% | HEK293 MPD ctr 2-1 inactive | HEK293 MPD ctr-1 inactive | TRPC6 block conf inactive | TRPC6 act confirm inactive
CCOC(=O)c1c(NC(=O)c2cccc(N3C(=O)CCC3=O)c2)sc2c1CCN(CC)C2	TRPC6 inh -6.3 | HEK293 MPD ctr-2 inactive | HEK293 MPD ctr 2-2 inactive | TRPC4/MOR mod inactive | TRPC4/MOR inh 2 28% | TRPC6 block conf inactive | TRPC6 act confirm inactive
O=[N+]([O-])c1cc([N+](=O)[O-])c(Oc2cc(Cl)ccc2Cl)cc1NC1CCCCCCC1	none
CCN(CC)c1cc(C)c2cc(NC(=O)CNC(C)=O)ccc2n1	TRPC6 inh -5.7 | HEK293 MPD ctr-2 -161% | HEK293 MPD ctr 2-2 59% | TRPC4/MOR mod -28% | TRPC4/MOR inh 2 38% | TRPC6 block conf inactive | TRPC6 act confirm inactive
COc1ccccc1N1CCN(C(=O)CCc2nnc3ccc(N4CCOCC4)nn23)CC1	none
